Consider 10 molecules from ChEMBL document CHEMBL2412965, “Macrocyclic biphenyl tetraoxazoles: synthesis, evaluation as G-quadruplex stabilizers and cytotoxic activity” (Bioorg Med Chem, 2013).

Series [1] is described as follows: Cytotoxicity against human KBV1 cells overexpressing MDR1 after 4 days by MTT assay. The series is classed as functional, cell-based. The note with it: KB-V1, 96 h. An outline of the steps:
(§1)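 Cells were grown in suspension in RPMI with 10% heat-inactivated FBS, 2 mM L-glutamine, penicillin and streptomycin at 37 °C, 5% CO2. Drug exposure was continuous for 4 days across a concentration range, with a drug-free control. IC50 came from at least two experiments in six replicate wells.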
In general terms: Tetrazolium assays rely on reduction of a dye to a coloured formazan, in cell work by metabolically active cells.

The species named for series [2] is Homo sapiens. The experiment in a line: Binding affinity to human d(TTAGGG)4 assessed as thermal transition temperature at 20 uM preincubated for 5 mins at 90 degC followed by cooling at room temperature measured after 4 hrs by UV spectrophotometric analysis in presence of 150 mM K+ (reference value: 63.1 degC). An outline of the steps: (§2)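 UV melting of human telomeric d(TTAGGG)4 at 5 μM strand (120 μM nucleotide), with ligand at 20 μM. Before use, DNA was heated 5 min at 90 °C and cooled slowly to room temperature over 4 h. Buffer was 10 mM potassium phosphate, pH 7.5, with KCl added to give 50 mM K+ (32 mM KCl) or 150 mM K+ (132 mM KCl). Absorbance was read at 295 nm in 0.5 °C steps with 1 min equilibration. Ttran was taken from the first-derivative minimum.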

Series [3] concerns Salmonidae. The experiment in a line: Binding affinity to salmon testes duplex DNA assessed as thermal transition temperature at 15 uM preincubated for 5 mins at 90 degC followed by cooling at room temperature measured after 4 hrs by UV spectrophotometric analysis in presence of 50 mM K+ (reference value: 78.2 degC). In short, it runs like this: (§3)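 Salmon testes duplex DNA melting with ligand at 15 μM in 1 cm quartz cells. Buffer was 10 mM potassium phosphate, pH 7.5, with KCl added to give 50 mM K+ (32 mM KCl) or 150 mM K+ (132 mM KCl). Absorbance was read at 260 nm, temperature raised in 0.5 °C increments with 1 min equilibration and 5 s averaging. Ttran was taken from the first-derivative maximum.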

The nature of series [4]: Cytotoxicity against human RPMI8402 cells after 4 days by MTT assay. The series is classed as functional, cell-based. As to conditions: RPMI 8402, 96 h.
Series [5] is described as follows: Cytotoxicity against human KBH5.0 cells overexpressing BCRP after 4 days by MTT assay. The series is classed as functional, cell-based. As to conditions: KBH5.0 cell, 96 h. An outline of the steps:
as §1

Series [6] relates to Salmonidae. The experiment in a line: Binding affinity to salmon testes duplex DNA assessed as thermal transition temperature at 15 uM preincubated for 5 mins at 90 degC followed by cooling at room temperature measured after 4 hrs by UV spectrophotometric analysis in presence of 150 mM K+ (reference value: 86.1 degC). An outline of the steps:
as §3

The species entered for series [7] is Homo sapiens. The experiment in a line: Binding affinity to human d(TTAGGG)4 assessed as thermal transition temperature at 20 uM preincubated for 5 mins at 90 degC followed by cooling at room temperature measured after 4 hrs by UV spectrophotometric analysis in presence of 50 mM K+ (reference value: 55.3 degC). In short, it runs like this:
as §2

Series [8] in a line: Cytotoxicity against wild type human KB-3-1 cells after 4 days by MTT assay. The note with it: KB 3-1, 96 h. The series is classed as functional, cell-based. An outline of the steps: as §1
Series [9] concerns MDA-MB-435. The experiment in a line: Antitumor activity against human MDA-MB-435 cells xenografted in athymic nude NCr mouse assessed as tumor growth inhibition at 14 to 31 mg/kg, ip administered 3 times per week for 3 weeks followed by 42 mg/kg, ip dose for 3 times per week for last 10 days measured 2 times per week during compound administration relative to control. Type of series: functional. For orientation: Xenograft models place foreign cells or tissue in a host animal.

Series [10] relates to Mus musculus. The experiment in a line: Toxicity in athymic nude NCr mouse xenografted with human MDA-MB-435 cells administered as ip for 3 times per week for 4 weeks measured 2 times per week during compound administration. The note with it: in vivo, 672 h. Type of series: organism-based.

pIC50: −log10 of the molar value.

In general, pIC50 refers to −log10 of the IC50, conventionally taken in molar units. On to `CC(C)(C)OC(=O)NCC[C@@H]1NC(=O)c2coc(n2)-c2coc(n2)-c2cccc(c2)-c2cccc(c2)-c2nc(co2)-c2nc(co2)CNC1=O`, for which the pIC50 in series [1] is < 5.00; in series [4] it was 5.46; in series [5] it was 5.22; in [8], < 5.00. Further, the T turned out to be 64.2 °C in series [2], 78.3 °C in series [3], 86.5 °C in series [6] and 57.7 °C in series [7].

For orientation: T/C means the result in the treated group divided by that in the control group, in per cent. With `CC(C)[C@@H]1NC(=O)c2coc(n2)-c2coc(n2)-c2coc(n2)[C@H](CCN(C)C)NC(=O)c2coc(n2)-c2coc(n2)-c2coc1n2`, the pIC50 in series [1] is 5.30; in [4] it was 7.15; in series [5] it was 7.52. For the same molecule, the T in series [2] is 92.2 °C; in [3] it was 78.2 °C; in series [6], 86.7 °C; in [7] it was 92.7 °C. For the same molecule, the T/C in [9] amounted to 21.6%. In addition, in series [10], the Activity entry is reported as “<= 45 mg kg-1”.

Regarding `CC(C)[C@@H]1NC(=O)c2coc(n2)-c2coc(n2)-c2cccc(c2)-c2cccc(c2)-c2nc(co2)-c2nc(co2)CNC1=O`, the pIC50 is 5.19 in [1], 5.00 in series [5] and 5.30 in series [8]. Besides, the T in [2] was determined as 67.2 °C; in [3], 78.2 °C; in [6], 86.2 °C; in series [7], 61.7 °C.

Take `O=C1CNC(=O)c2coc(n2)-c2coc(n2)-c2cccc(c2)-c2cccc(c2)-c2nc(co2)-c2nc(co2)CN1`: the pIC50 in series [1] is < 5.00; in [4], 5.60; in series [5] it was < 5.00; in series [8], 5.64. The T in series [2] worked out at 67.3 °C; in series [3], 78.2 °C; in series [6], 86.7 °C; in series [7], 60.1 °C.

Turning to `CN(C)CC[C@@H]1NC(=O)c2coc(n2)-c2coc(n2)-c2cccc(c2)-c2cccc(c2)-c2nc(co2)-c2nc(co2)CNC1=O`, the pIC50 in series [1] was < 5.00; in [4], 5.19; in series [5] it was < 5.00; in series [8], 5.46. Moreover, the T in [2] was 73.7 °C; in series [3], 79.1 °C; in [6], 86.7 °C; in series [7] it was 63.7 °C.

Regarding `CN(C)CCc1cc2cc(c1)CNC(=O)c1coc(n1)-c1coc(n1)-c1cccc(n1)-c1nc(co1)-c1nc(co1)C(=O)NC2`, the pIC50 in series [1] was < 5.00; in series [4] it was 6.74; in series [5], < 5.00; in series [8], 7.40. Besides, the T in [2] turned out to be 91.2 °C; in series [3], 78.7 °C; in series [6], 86.8 °C; in [7] it was 91.2 °C.

In the case of `CC(C)[C@@H]1NC(=O)c2coc(n2)-c2coc(n2)-c2coc(n2)C/C=C/c2coc(n2)-c2coc(n2)-c2coc1n2`, the pIC50 in series [1] was 5.48; in [4], 7.52; in series [5], 7.40. Moreover, the T in series [2] stood at 93.2 °C; in series [3], 78.2 °C; in series [6], 86.2 °C; in series [7], 92.2 °C.

In the case of `CC(C)[C@@H]1NC(=O)c2coc(n2)-c2coc(n2)-c2coc(n2)[C@H](C(C)C)NC(=O)c2coc(n2)-c2coc(n2)-c2coc1n2` [HEXAOXAZOLE DIVALINE], the pIC50 in series [1] was < 5.00; in series [4] it was 6.39; in [5], 6.30; in series [8], 6.52.

`O=C1N[C@@H](Cc2ccccc2)C(=O)NCc2coc(n2)-c2coc(n2)-c2cccc(c2)-c2cccc(c2)-c2nc(co2)-c2nc1co2`: the pIC50 in series [1], in series [4], in series [5] and in [8] was < 5.00 each time. For the same molecule, the T in series [2] turned out to be 64.7 °C; in [3], 77.2 °C; in [6], 85.7 °C; in [7], 58.1 °C.

`NCC[C@@H]1NC(=O)c2coc(n2)-c2coc(n2)-c2cccc(c2)-c2cccc(c2)-c2nc(co2)-c2nc(co2)CNC1=O`: the pIC50 was < 5.00 in series [1], 5.15 in series [4], < 5.00 in series [5] and 5.40 in [8]. For the same molecule, the T in series [2] stood at 77.7 °C; in series [3] it was 81.1 °C; in [6], 87.1 °C; in [7], 68.2 °C.
